Common to all, as to type: functional
In assay [1] the test system is Staphylococcus aureus. The assay is described as follows: Antibacterial activity against methicillin-resistant Staphylococcus aureus NRS484 assessed as inhibition of visible bacterial growth incubated for 18 to 20 hrs by CLSI method. The note with it: time 18-20 hrs. In a few lines: (§1)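 CLSI broth microdilution. Strains grown aerobically overnight on tryptic soy agar at 37 °C, adjusted to 0.5 McFarland and diluted in cation-adjusted Mueller–Hinton broth to about 5×10^5 CFU/mL. Compounds and control drugs serially diluted across the plate. Incubated aerobically at 37 °C for 18-20 h. MIC is the lowest concentration with no visible growth.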

In assay [2] the test system is Streptococcus pneumoniae. The assay is described as follows: Antibacterial activity against cephalosporin-resistant Streptococcus pneumoniae ATCC 51916 assessed as inhibition of visible bacterial growth incubated for 18 to 20 hrs by CLSI method. The settings on record: time 18-20 hrs. In short, it runs like this:
as §1

The subject of assay [3] is Streptococcus pneumoniae. The experiment in a line: Antibacterial activity against […] Streptococcus pneumoniae ATCC 700677 assessed as inhibition of visible bacterial growth incubated for 18 to 20 hrs by CLSI method. The note with it: time 18-20 hrs. In a few lines: as §1
For assay [4], the system named is Enterococcus faecalis. The assay is described as follows: Antibacterial activity against vancomycin- resistant Enterococcus faecalis ATCC 51299 assessed as inhibition of visible bacterial growth incubated for 18 to 20 hrs by CLSI method. The settings on record: time 18-20 hrs. In short, it runs like this:
as §1

The subject of assay [5] is Enterococcus faecalis. The experiment in a line: Antibacterial activity against vancomycin- resistant Enterococcus faecalis ATCC 700221 assessed as inhibition of visible bacterial growth incubated for 18 to 20 hrs by CLSI method. The settings on record: time 18-20 hrs. In short, it runs like this:
as §1

The next assay concerns Listeria monocytogenes. The experiment in a line: Antibacterial activity against Listeria monocytogenes ATCC 19111 assessed as inhibition of visible bacterial growth incubated for 18 to 20 hrs by CLSI method. The settings on record: time 18-20 hrs. In a few lines:
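Broth microdilution per CLSI. Strains grown aerobically overnight on TSA at 37 °C, suspended to 0.5 McFarland, diluted in CAMHB to about 5×10^5 CFU/mL. Agents serially diluted across plate; aerobic incubation 37 °C for 18-20 h. MIC = lowest concentration completely preventing visible growth.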

Assay [6] deals with Staphylococcus aureus. The assay is described as follows: Bactericidal activity against methicillin-resistant Staphylococcus aureus ATCC 33592 assessed as reduction in bacterial growth incubated for 18 hrs by CLSI method.
The subject of assay [7] is Staphylococcus aureus. The experiment in a line: Antibacterial activity against methicillin-resistant Staphylococcus aureus USA400 infected in mouse J774 cells assessed as log reduction in intracellular growth at 8 ug/ml incubated for 18 to 22 hrs. The settings on record: dose 8.0 µg/ml, time 18-22 hrs. In a few lines: (§2)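 J774 murine macrophages grown in DMEM with 10% FBS at 37 °C, 5% CO2. Cells infected with MRSA USA400 at MOI about 10:1 for 1 h, then washed with gentamicin to remove extracellular bacteria. Agents added at 8 or 16 μg/mL in triplicate, with DMSO vehicle control, for 24 h. Cells lysed with 0.1% Triton-X, lysates plated on tryptic soy agar, and CFU counted after 18-22 h at 37 °C. Analysed by two-way ANOVA with Dunnett's test.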

Assay [8] concerns Staphylococcus aureus. The experiment in a line: Antibacterial activity against methicillin-resistant Staphylococcus aureus USA400 infected in mouse J774 cells assessed as log reduction in intracellular growth at 16 ug/ml incubated for 18 to 22 hrs. The settings on record: dose 16.0 µg/ml, time 18-22 hrs. In short, it runs like this: as §2
In assay [9] the test system is Staphylococcus aureus. The assay is described as follows: Antibacterial activity against Staphylococcus aureus ATCC 25923 assessed as inhibition of visible bacterial growth incubated for 18 to 20 hrs by CLSI method. The note with it: time 18-20 hrs. In a few lines: as §1
Assay [10] deals with Staphylococcus aureus. The assay is described as follows: Antibacterial activity against methicillin-resistant Staphylococcus aureus ATCC 33592 assessed as inhibition of visible bacterial growth incubated for 18 to 20 hrs by CLSI method. The note with it: time 18-20 hrs. In a few lines:
as §1

This passage reports MIC, MBC and Activity results from ChEMBL document CHEMBL4715682, “Potent trifluoromethoxy, trifluoromethylsulfonyl, trifluoromethylthio and pentafluorosulfanyl containing (1,3,4-oxadiazol-2-yl)benzamides against drug-resistant Gram-positive bacteria” (RSC Med Chem, 2020).

Values after ≈ are worked out from the molar mass of the structure shown. Active and inactive are the calls of the source. The calls are words filed in the database; no cut-off is given here.

For `CN[C@H](CC(C)C)C(=O)N[C@H]1C(=O)N[C@@H](CC(N)=O)C(=O)N[C@H]2C(=O)N[C@H]3C(=O)N[C@H](C(=O)N[C@H](C(=O)O)c4cc(O)cc(O)c4-c4cc3ccc4O)[C@H](O)c3ccc(c(Cl)c3)Oc3cc2cc(c3O[C@@H]2O[C@H](CO)[C@@H](O)[C@H](O)[C@H]2O[C@H]2C[C@](C)(N)[C@H](O)[C@H](C)O2)Oc2ccc(cc2Cl)[C@H]1O` [VANCOMYCIN], the minimum inhibitory concentration (MIC) (in general, the lowest concentration that inhibits growth of the organism) with Staphylococcus aureus [1] was above 2 mg/L; in the assay with Streptococcus pneumoniae [2], 0.5 mg/L (≈ 0.345 µM); in the assay on Streptococcus pneumoniae [3], 1 mg/L (≈ 0.69 µM); with Enterococcus faecalis [4], 32 mg/L (≈ 22.1 µM); in the assay on Enterococcus faecalis [5] it was above 64 mg/L; with Listeria monocytogenes, 0.5 mg/L (≈ 0.345 µM). The MBC (commonly the lowest tested concentration that kills the bacteria rather than only halting them) in the assay with Staphylococcus aureus [6] came to 1 mg/L (≈ 0.69 µM). Also, the outcome in the assay on Staphylococcus aureus [7] and with Staphylococcus aureus [8] was inactive.

For the compound `O=C(Nc1nnc(-c2cccs2)o1)c1ccc(C(F)(F)F)cc1`, the MIC in the assay on Staphylococcus aureus [9] and in the assay with Staphylococcus aureus [10] was 2 mg/L (≈ 5.89 µM) in each case.

With `O=C(Nc1nnc(-c2cccs2)o1)c1ccc(C(F)(F)F)s1`, the MIC in the assay on Staphylococcus aureus [9] amounted to 4 mg/L (≈ 11.6 µM); with Staphylococcus aureus [10] it was 2 mg/L (≈ 5.79 µM).

Take `O=C(Nc1nnc(-c2cccs2)o1)c1cccc(C(F)(F)F)n1`: the MIC in the assay on Staphylococcus aureus [9] and in the assay on Staphylococcus aureus [10] was 16 mg/L (≈ 47 µM) each time.

As to `O=C(Nc1nnc(-c2cccs2)o1)c1ccc(SC(F)F)cc1`, the MIC with Staphylococcus aureus [9] and with Staphylococcus aureus [10] was 4 mg/L (≈ 11.3 µM) each time.

`O=C(Nc1nnc(-c2cccs2)o1)c1ccc(C(F)(F)F)cn1`: the figures for the MIC in the assay with Staphylococcus aureus [9] and in the assay with Staphylococcus aureus [10] were 64 mg/L (≈ 188 µM) and 32 mg/L (≈ 94 µM), respectively.

Turning to `CSc1ccc(C(=O)Nc2nnc(-c3cccs3)o2)cc1`, the minimum inhibitory concentration (MIC) with Staphylococcus aureus [9] and in the assay with Staphylococcus aureus [10] was 4 mg/L (≈ 12.6 µM) each time.
